HCV NS3 hel inh – inhibitors of Hepatitis C virus NS3 helicase. inhibition, % at 10.9 µM. AID 1800. hit rate 0.56% among 290,000. NS3 helicase DNA unwinding, Cy5 molecular beacon fluorescence;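 active = inhibition above the mean of all tested compounds plus 3 SD, set per campaign, cut at about 35% in these data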;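 note: 0% = DMSO wells and 100% = thioflavine S control wells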
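System: NS3 helicase fragment of HCV / Schedule: 1 h at 25 °C / Control set: DMSO alone as 0% and 110 µM thioflavine S as 100% / Reagent: Cy5/quencher beacon DNA duplex and ATP to start / Technique: Cy5 fluorescence / Replication: singlicate / Evaluation: % inhibition of end-to-start signal ratio versus controls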
UPR XBP1 act – adaptive UPR (XBP1) activation | hit rate 0.33% among 330,000 | activation, % at 20 µM | CHO-XBP1 luciferase reporter, IRE1-XBP1 UPR activation, luminescence; percent of tunicamycin response, DMSO as zero | AID 463104;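 active = versus positive control, 20 µM dose yields 30% or more activation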;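 note: 100% = tunicamycin at 10 µg/mL and 0% = DMSO only wells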
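Signal: luciferase luminescence; Assay system: CHO-XBP1 luciferase reporter cells; Amount: one thousand reporter cells per well; Dosing: 20 µM single concentration, DMSO 1%; Benchmarks: high control tunicamycin 10 µg/mL final, low control DMSO vehicle only; Schedule: 6 h compound exposure at 37 °C, 5% CO2; Evaluation: percent activation relative to tunicamycin reference.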
M18AAP inhibitor – blocks P. falciparum M18 aspartyl aminopeptidase. AID 1822. hit rate 1.2% among 290,000. recombinant PfM18AAP, H-Glu-NHMec fluorogenic cleavage. inhibition, % at 7.35 µM;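 active = inhibition above the campaign mean inhibition over all tested compounds plus 3 SD, cut at about 28% in these data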;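 note: 0% = plate median of test compound wells and 100% = 2 mM ZnCl2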
CHOP UPR activ – activators of apoptotic arm of unfolded protein response (CHOP); CHO-CHOP luciferase reporter, UPR activation, luminescence; percent of tunicamycin response over DMSO baseline; activation, % at 10 µM; hit rate 0.34% among 330,000; AID 449763;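 active = at 10 µM dose, activation of 40% or more, normalized to positive control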;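 note: 100% = tunicamycin at 10 µg/mL and 0% = DMSO alone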
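measured by = luciferase luminescence | assay system = CHO-CHOP cells, stable luciferase reporter of PERK-eIF2a-CHOP signalling | amount = 500 reporter cells seeded per well | timing = 6 h compound exposure at 37 °C after overnight seeding | controls = positive tunicamycin 10 µg/mL, negative DMSO alone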
CHOP inh – CHOP inhibition in unfolded protein response | AID 2732 | CHO-K1 CHOP-promoter luciferase, tunicamycin-induced, 15-18 h | hit rate 3.8% among 220,000 | inhibition, % at 10 µM;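 active = compounds that reduced the stress-induced luciferase reporter signal by more than about 70% of percent inhibition, limit read from the data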;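 note: 0% = tunicamycin plus vehicle and 100% = wells without tunicamycin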
p97 inhibitor – blocks human p97 ATPase activity; inhibition, % at 8 µM; hit rate 0.42% among 220,000; recombinant p97 ATPase, Kinase-Glo ATP luminescence, 3 h; P55072; in the data active = inhibition above about 15%;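 note: 0% = DMSO vehicle and 100% = wells lacking enzyme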
Target sequence (P55072 whole entry, looked up): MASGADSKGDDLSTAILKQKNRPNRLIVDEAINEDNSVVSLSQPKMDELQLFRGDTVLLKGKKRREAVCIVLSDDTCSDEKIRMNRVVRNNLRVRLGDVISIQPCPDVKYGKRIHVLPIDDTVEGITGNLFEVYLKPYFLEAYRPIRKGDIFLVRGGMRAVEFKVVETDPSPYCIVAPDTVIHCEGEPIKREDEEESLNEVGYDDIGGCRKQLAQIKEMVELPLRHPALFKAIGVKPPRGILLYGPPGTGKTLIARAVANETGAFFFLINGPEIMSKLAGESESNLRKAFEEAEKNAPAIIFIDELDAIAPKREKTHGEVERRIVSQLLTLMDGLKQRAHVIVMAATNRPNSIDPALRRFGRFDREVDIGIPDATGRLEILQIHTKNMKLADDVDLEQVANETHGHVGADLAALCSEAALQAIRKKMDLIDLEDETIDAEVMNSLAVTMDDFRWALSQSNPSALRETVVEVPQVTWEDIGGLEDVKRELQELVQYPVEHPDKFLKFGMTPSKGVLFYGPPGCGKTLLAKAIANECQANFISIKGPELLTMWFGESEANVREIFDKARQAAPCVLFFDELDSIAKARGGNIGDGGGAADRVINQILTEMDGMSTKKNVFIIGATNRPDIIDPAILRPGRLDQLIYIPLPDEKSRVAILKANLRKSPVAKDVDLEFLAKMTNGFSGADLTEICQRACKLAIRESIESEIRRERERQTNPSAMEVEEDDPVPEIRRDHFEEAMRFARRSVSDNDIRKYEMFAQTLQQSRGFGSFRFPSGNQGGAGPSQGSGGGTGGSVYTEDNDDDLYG
Active calls of the source: *; nt = not tested or not shown; ! = not confirmed by another sample. Compounds with a hit are over-represented: about 4.5% of the library has one in this group of screens.

SMILES | HCV NS3 hel inh | UPR XBP1 act | M18AAP inhibitor | CHOP UPR activ | CHOP inh | p97 inhibitor
Cc1sc(N)c(C(=O)c2ccccc2)c1C | -11 | -3 | 32* | 1 | 8 | 6
Cc1ccc(C(=O)c2cncc(Br)c2)cc1 | 1 | -1 | -1 | 3 | 24 | 5
CC(C)CCNC(=O)CCC(=O)NNc1nc2ccccc2c2nc(-c3ccccc3)nn12 | -1 | 0 | -2 | 1 | 79* | -3
Cn1cc([N+](=O)[O-])c(C(=O)Nc2cc(Oc3ccccc3)cc([N+](=O)[O-])c2)n1 | -28 | nt | 1 | nt | -36 | 0
COc1cc(NC(=O)Cn2ncc(Cl)c(Cl)c2=O)c(C)cc1[N+](=O)[O-] | 9 | nt | 13 | nt | 109* | 8
O=C(N/C=N/OCc1ccc(Cl)cc1Cl)NOCc1ncc(C(F)(F)F)cc1Cl | -8 | -1 | 2 | 3 | 95* | -9
CC(C)CCn1c(N2CCCC2)nc2c1c(=O)n(C)c(=O)n2C | 2 | 0 | -5 | 2 | nt | nt
CCCCSc1nnc(CNC(=O)C23CC4CC(CC(C4)C2)C3)n1Cc1ccccc1 | -9 | 2 | 2 | -1 | 85* | 1
O=C(NC1CCN(S(=O)(=O)c2cccc(F)c2)CC1)c1cccc(F)c1 | 21 | -5 | 0 | 2 | nt | nt
CCOC(=O)/C(C#N)=C/c1ccc(OCC(=O)Nc2cc(C)ccc2C)c(OC)c1 | -2 | -2 | 1 | 1 | -12 | 0
Cc1oc(C(C)(C)C)cc1C(=O)N1CCN(C(c2ccccc2)c2ccccc2)CC1 | -2 | -2 | -9 | 0 | 4 | -3
CCc1ccc(OCc2n[nH]c(=S)n2Cc2ccccc2)cc1 | -2 | -1 | 0 | 0 | 4 | 0
CCCn1cnc2c(c1=O)c1nc3ccccc3nc1n2CCc1ccccc1 | 1 | -2 | -2 | -1 | 73* | -2
O=C(CSc1nc2ccccc2n1Cc1ccccc1)N/N=C/c1ccccc1C(=O)O | 24 | -2 | 2 | 0 | 0 | 2
CC(=O)c1c(C)[nH]c(C(=O)OCC(=O)Nc2sc3c(c2C#N)CCC(C)C3)c1C (configuration not stated) | 12 | -1 | 6 | 2 | 94* | 5
Cc1nnc(NC(=O)c2ccc3c(c2)OCO3)s1 | 1 | -1 | 11 | 5 | 1 | 3
CC(C)C1Cc2c(sc(NC(=S)NC(=O)c3ccccc3)c2C#N)CO1 (configuration not stated) | 8 | 1 | -2 | 0 | 83* | 5
CS(=O)(=O)c1ccc(Cl)c(NC(=O)COC(=O)COc2ccc3c(c2)CCC3)c1 | nt | -1 | nt | -1 | nt | nt
Cc1cccc(N(C(=O)C(F)(F)F)C(C(=O)NC2CCCCC2)c2cccs2)c1 (configuration not stated) | -5 | 2 | -1 | -1 | 39 | 2
CCOc1ccc(/C=N/Nc2ccccn2)cc1OC | 9 | 3 | 0 | 6 | -2 | -4
Cc1ccc(C)c(Oc2cc(NC(=O)CCCn3nc(C)c([N+](=O)[O-])c3C)cc([N+](=O)[O-])c2)c1 | -1 | -2 | 3 | 12 | 80* | 1
Cc1ccc(S(=O)(=O)NCCC(=O)N2CCN(Cc3ccccc3)CC2)cc1 | 0 | 2 | -9 | -3 | 82* | 0
CC(Sc1ncccn1)C(=O)Nc1ccc2c(c1)OCO2 (configuration not stated) | nt | 5 | nt | 0 | nt | nt
CN(C)c1ccnc2c[cH-]cc12.[Fe].c1ccc(-[c-]2[c-](-c3ccccc3)[c-](-c3ccccc3)[c-](-c3ccccc3)[c-]2-c2ccccc2)cc1 (configuration not stated) | nt | 3 | nt | 11 | 88*! | nt
O=C(COC(=O)C12CC3CC(CC(C3)C1)C2)Nc1ccc(OC(F)F)cc1 | -3 | 4 | 2 | -2 | 94* | -5
O=C1C=C(N(CCO)Cc2ccccc2)c2ccccc2C1=O | -3 | nt | -2 | nt | 89* | 10
COc1cc(NC(=O)c2cccnc2)ccc1-c1cc2ccccc2oc1=O | -4 | -2 | 7 | 2 | 77* | 2
COc1ccccc1N1CCN(Cc2nc(N)nc(Nc3ccc(C)c(Cl)c3)n2)CC1 | -88 | 4 | 7 | 2 | 76* | 5
CCNC(=S)N/N=C/c1ccc(C(=O)O)cc1 | -7 | 1 | 14 | 0 | 32 | 7
CCOc1ccc(-n2c(SC(C)C)nc3c(c2=O)SCC3)cc1 | 6 | 2 | -3 | -2 | 78* | 1
